Published values pooled from the literature.
Lines come from different studies, so protocols differ.
Target: Tyrosine-protein kinase TXK (TXK, Homo sapiens, UniProt P42681)
Residues used in one study (P42681 1-527): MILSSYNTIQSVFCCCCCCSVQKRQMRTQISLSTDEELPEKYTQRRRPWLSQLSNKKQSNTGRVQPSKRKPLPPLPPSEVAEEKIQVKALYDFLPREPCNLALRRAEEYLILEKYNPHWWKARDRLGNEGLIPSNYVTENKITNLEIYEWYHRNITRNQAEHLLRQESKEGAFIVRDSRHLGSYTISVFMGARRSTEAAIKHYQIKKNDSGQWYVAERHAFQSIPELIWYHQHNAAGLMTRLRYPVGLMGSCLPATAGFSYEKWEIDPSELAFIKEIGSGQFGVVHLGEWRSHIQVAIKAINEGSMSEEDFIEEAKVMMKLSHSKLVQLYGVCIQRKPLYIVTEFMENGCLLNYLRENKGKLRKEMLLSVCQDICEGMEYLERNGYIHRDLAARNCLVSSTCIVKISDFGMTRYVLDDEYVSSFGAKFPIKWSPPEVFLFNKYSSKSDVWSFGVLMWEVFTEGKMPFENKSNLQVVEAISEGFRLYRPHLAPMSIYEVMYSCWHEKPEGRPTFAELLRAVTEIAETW

Structure (SMILES)	assay	setting	remaining binding [%]
CNCc1ccccc1-c1csc([C@H](C)Nc2nc(C)nc3cc(OC)c(OC)cc23)c1	cell-free assay, competition with immobilised ligand	1 µM	100
CN(CCCC(F)(F)F)c1nccc(-c2cnn3ncccc23)n1	binding	1 µM	87
C=CC(=O)N1CCC(C(=O)NCC(=O)N2CCN(c3nc(-c4cnc(N)nc4C(F)F)nc(N4CCOCC4)n3)CC2)CC1	binding, competition with immobilised ligand	1 µM	100
FC(F)(F)Oc1cccc(-c2cnc3ccc(-c4ccncc4)nn23)c1	binding, competition with immobilised ligand	5 µM	55
Nc1ncc2c(n1)-c1c([nH]c3ccc(C#CC4CC4)cc13)CCCC2	binding, competition with immobilised ligand	1 µM	99
c1cnn2ncc(-c3ccnc(N4CCC45COC5)n3)c2c1	binding	1 µM	100
O=C(Nc1c[nH]nc1C(=O)NC1CCNCC1)c1cc(F)cc(F)c1	binding, competition with immobilised ligand	1 µM	100
c1cncc(-c2cccc(Nc3nccc(NC4CCCCC4)n3)c2)c1	binding, competition with immobilised ligand	10 µM	20
O=C(c1ccc(Nc2ncc(Cl)c(-c3ccc(Cl)s3)n2)cc1)N1CCC(N2CCCC2)CC1	binding, competition with immobilised ligand	1 µM	80
CN(C)c1nccc(-c2cnn3ncccc23)n1	binding	1 µM	100
COc1cnc(Nc2cccc(S(N)(=O)=O)c2)nc1N1CCN(c2ccccc2)CC1	binding, competition with immobilised ligand	1 µM	100
C[C@@H]1CCN(c2nccc(-c3cnn4ncccc34)n2)C1	binding	1 µM	100
Cn1nc(C(F)(F)F)cc1-c1cnc(N2CCc3cc(S(=O)(=O)Nc4c(F)cc(Cl)cc4F)cc(N4CCCC4=O)c32)nc1	binding, competition with immobilised ligand	1 µM	100
O=C(c1ccc(Nc2nccc(-c3cc4ccccc4s3)n2)cc1)N1CCC(N2CCCC2)CC1	binding, competition with immobilised ligand	1 µM	92
Cc1nc(N2CC[C@@H](O)C2)ncc1-c1cc(C(F)(F)F)cc2[nH]ncc12	binding, competition with immobilised ligand	1 µM	100
N[C@H]1CCN(c2nccc(-c3cnn4ncccc34)n2)C1	binding	1 µM	100
CCc1ccccc1C(=O)Nc1n[nH]c2c(C)c(F)c(C3C(C#N)=C(C)N(C)C(C)=C3C#N)cc12	binding, competition with immobilised ligand	1 µM	84
O=C(NCCCN1CCOCC1)c1ccc(Nc2nccc(-c3cc4ccccc4s3)n2)cc1	binding, competition with immobilised ligand	1 µM	86
COc1ccnn2ncc(-c3ccnc(N(C)C)n3)c12	binding	1 µM	100
C[C@@H](c1cccc(C#N)c1)n1cc(Cl)cc(C(N)=O)c1=N	binding, competition with immobilised ligand	1 µM	68
Cc1cnn2ncc(-c3ccnc(N(C)C)n3)c2c1	binding	1 µM	100
CCCOc1ccc([C@@H]2[C@@H](C(=O)O)[C@H](c3ccc4c(c3)OCO4)CN2CC(=O)Nc2c(CC)cccc2CC)cc1	binding, competition with immobilised ligand	1 µM	100
